Common to all, as to assay type: cell-based
Assay [1] deals with T1, Gamma-secretase (Homo sapiens) (UniProt Q96BI3+Q9NZ42+Q8WW43+P49768+Q92542+P49810). The assay is described as follows: Modulation of gamma secretase in HEK293 cells expressing APP-C99 assessed as effect on amyloid beta peptide levels at up to 10 uM incubated for 2 hrs by sandwich ELISA. The note with it: dose microM <=10, time 2.0 hrs. In short, it runs like this: (§1)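 Concentration-response in HEK293 cells stably expressing C99 (APP C-terminal 99 residues with signal sequence), up to a maximum of 10 μM. Secreted Aβ37, Aβ38, Aβ40 and Aβ42 in medium each measured by a specific sandwich ELISA. Total secreted Aβ also determined by ELISA. Levels compared against DMSO vehicle alone.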

In assay [2] the target is T1, Gamma-secretase (Homo sapiens). In words: Modulation of gamma secretase in HEK293 cells expressing APP-C99 assessed as decrease in Abeta42 levels at 5 uM incubated for 2 hrs by sandwich ELISA. An outline of the steps: (§2)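 HEK293 cells stably expressing C99 with signal sequence, grown in 24-well plates. Single compound concentration 5 μM as initial screen. Aβ37, Aβ38, Aβ40 and Aβ42 secreted into medium each quantified by a specific two-antibody sandwich ELISA. Levels compared with DMSO vehicle alone.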
A general note: In an ELISA, binding on a coated surface is turned into a signal by an enzyme label.

The target is the same in assay [3]. In words: Modulation of gamma secretase in HEK293 cells expressing APP-C99 assessed as increase in Abeta37 levels at 5 uM incubated for 2 hrs by sandwich ELISA. In short, it runs like this:
as §2

Assay [4] shares this target. In words: Modulation of gamma secretase in HEK293 cells expressing APP-C99 assessed as decrease in Abeta40 levels at 5 uM incubated for 2 hrs by sandwich ELISA. An outline of the steps:
as §2

The target is the same in assay [5]. The assay is described as follows: Modulation of gamma secretase in HEK293 cells expressing APP-C99 assessed as increase in Abeta38 levels at 5 uM incubated for 2 hrs by sandwich ELISA. In short, it runs like this: as §2
The target is the same in assay [6]. The assay is described as follows: Modulation of gamma secretase in HEK293 cells expressing APP-C99 assessed as decrease in Abeta42 levels incubated for 2 hrs by sandwich ELISA. In short, it runs like this:
(§3)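 HEK293 cells transiently transfected with C99 (APP C-terminal fragment carrying a signal sequence for membrane insertion) and treated over a concentration range. Secreted Aβ37, Aβ38, Aβ40 and Aβ42 in medium each detected by a specific two-antibody sandwich ELISA. Levels expressed relative to DMSO vehicle alone.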

Assay [7] has the same target. In words: Modulation of gamma secretase in HEK293 cells expressing APP-C99 assessed as increase in Abeta37 levels incubated for 2 hrs by sandwich ELISA. The note with it: filed as modulator. An outline of the steps: as §3
Assay [8] has the same target. In words: Modulation of gamma secretase in HEK293 cells expressing APP-C99 assessed as increase in Abeta38 levels incubated for 2 hrs by sandwich ELISA. The settings on record: filed as modulator. In short, it runs like this: as §3
Assay [9] shares this target. In words: Modulation of gamma secretase in HEK293 cells expressing APP-C99 assessed as decrease in Abeta40 levels incubated for 2 hrs by sandwich ELISA. An outline of the steps:
as §3

The target is the same in assay [10]. In words: Modulation of gamma secretase in HEK293 cells expressing APP-C99 assessed as decrease in Abeta42 levels at up to 10 uM incubated for 2 hrs by sandwich ELISA. The settings on record: dose microM <=10, time 2.0 hrs. An outline of the steps:
as §1

Assay [11] shares this target. In words: Modulation of gamma secretase in HEK293 cells expressing APP-C99 assessed as increase in Abeta37 levels at up to 10 uM incubated for 2 hrs by sandwich ELISA. The settings on record: filed as modulator, dose microM <=10, time 2.0 hrs. An outline of the steps: as §1
The target is the same in assay [12]. In words: Modulation of gamma secretase in HEK293 cells expressing APP-C99 assessed as increase in Abeta38 levels at up to 10 uM incubated for 2 hrs by sandwich ELISA. The settings on record: dose microM <=10, time 2.0 hrs. An outline of the steps:
as §1

Assay [13] shares this target. In words: Modulation of gamma secretase in HEK293 cells expressing APP-C99 assessed as decrease in Abeta40 levels at up to 10 uM incubated for 2 hrs by sandwich ELISA. The note with it: dose microM <=10, time 2.0 hrs. An outline of the steps:
as §1

The source made the active and inactive calls. The rule behind the calls is not given here.

For `Cc1ccc(Nc2nc(-c3ccc(-n4cnc(C)c4)c(F)c3)cs2)c(C)c1`, the result in assay [1] was inactive.

As to `Cc1cn(-c2ccc(-c3csc(NC4C5CC6CC(C5)CC4C6)n3)cc2F)cn1` (stereo unspecified), in [1] (filed as modulator), the result was Active.

Turning to `Cc1cn(-c2ccc(-c3csc(Nc4cccc(F)c4)n3)cc2F)cn1`, the result in assay [2] and in assay [4] was inactive. Besides, the result in assay [3] (filed as modulator) and in assay [5] (filed as modulator) was Active.

Regarding `Cc1cn(-c2ccc(-c3csc(Nc4cc(F)c(C)cc4C)n3)cc2F)cn1`, the outcome in assay [2], in assay [3], in [4] and in assay [5] was inactive.

As for `Cc1cn(-c2ccc(-c3csc(Nc4cc(C)c(C)cc4F)n3)cc2F)cn1`, the result in [2] and in assay [4] was inactive. For the same compound, the outcome in assay [3] (filed as modulator) and in assay [5] (filed as modulator) was Active.

In the case of `CCc1cc(Nc2nc(-c3ccc(-n4cnc(C)c4)c(F)c3)cs2)c(C)cc1C`, the outcome in assay [1] (filed as modulator) was Active.

Regarding `Cc1cn(-c2ccc(-c3csc(Nc4cccc(F)c4F)n3)cc2F)cn1`, the outcome in [2], in [3], in [4] and in assay [5] was inactive.

For `Cc1cn(-c2ccc(-c3csc(Nc4cc(C)c(F)cc4C)n3)cc2F)cn1`, the outcome in [2] and in assay [4] was inactive. Moreover, the outcome in [3] (filed as modulator) and in assay [5] (filed as modulator) was Active.

With `Cc1cn(-c2ccc(-c3csc(Nc4ccccc4F)n3)cc2F)cn1`, the outcome in [2] and in assay [4] was inactive. The result in assay [3] (filed as modulator) and in assay [5] (filed as modulator) was Active.

With `CCc1cc(Nc2nc(-c3ccc(-n4cnc(C)c4)c(F)c3)cs2)c(F)cc1C`, the outcome in assay [2] (filed as modulator) and in assay [4] (filed as modulator) was Active.

For the compound `Cc1ccc(Nc2nc(-c3ccc(-n4cnc(C)c4)c(F)c3)cs2)c(F)c1`, the outcome in assay [6] and in assay [9] was inactive. Moreover, the Activity entry in assay [7] and in assay [8] was “Dose-Dependent Effect” each time.

Regarding `Cc1cn(-c2ccc(-c3csc(Nc4ccc(O)cc4)n3)cc2F)cn1`, in assay [1] (filed as modulator), the result was Active.

For `Cc1cn(-c2ccc(-c3csc(NC4CCCCC4)n3)cc2F)cn1`, the result in assay [1] (filed as modulator) was Active.

Regarding `Cc1cn(-c2ccc(-c3csc(Nc4cc(C)c(C)cc4C)n3)cc2F)cn1`, the outcome in assay [1] (filed as modulator) was Active.

Regarding `Cc1cn(-c2ccc(-c3csc(Nc4ccc(Cl)cc4Cl)n3)cc2F)cn1`, the result in assay [2] and in assay [4] was inactive. The outcome in assay [3] (filed as modulator) and in [5] (filed as modulator) was Active.

`Cc1cn(-c2ccc(-c3csc(Nc4cc(F)ccc4C)n3)cc2F)cn1`: the outcome in [6] and in [9] was inactive. Moreover, the Activity result in [7] and in assay [8] was “Dose-Dependent Effect” in each case.

Take `Cc1cn(-c2ccc(-c3csc(Nc4ccc(F)cc4C)n3)cc2F)cn1`: the result in assay [6] and in assay [9] was inactive. Moreover, the Activity entry in assay [7] and in assay [8] was “Dose-Dependent Effect” throughout.

With `Cc1cn(-c2ccc(-c3csc(Nc4c(F)cc(F)cc4F)n3)cc2F)cn1`, the outcome in assay [2] (filed as modulator), in assay [3] (filed as modulator), in assay [4] (filed as modulator) and in assay [5] (filed as modulator) was Active.

`Cc1cn(-c2ccc(-c3csc(Nc4ccc(F)cc4F)n3)cc2F)cn1`: the outcome in assay [2] and in assay [4] was inactive. The outcome in assay [3] (filed as modulator) and in assay [5] (filed as modulator) was Active.

`Cc1cn(-c2ccc(-c3csc(Nc4cc(Br)c(Br)cc4Br)n3)cc2F)cn1`: the result in assay [2] and in [4] was inactive. For the same compound, the result in assay [3] (filed as modulator) and in assay [5] (filed as modulator) was Active.

Consider `Cc1cn(-c2ccc(-c3csc(Nc4c(F)cccc4F)n3)cc2F)cn1`, for which the result in assay [2], in assay [3], in assay [4] and in [5] was inactive.

On to `Cc1cn(-c2ccc(-c3csc(Nc4ccc([N+](=O)[O-])cc4)n3)cc2F)cn1`, for which, in assay [1] (filed as modulator), the outcome was Active.

As to `Cc1cn(-c2ccc(-c3csc(Nc4ccc(F)c(F)c4)n3)cc2F)cn1`, the outcome in assay [2], in [3], in [4] and in assay [5] was inactive.

In the case of `Cc1cn(-c2ccc(-c3csc(Nc4cc(Cl)c(Cl)cc4Cl)n3)cc2F)cn1`, the result in assay [2], in assay [3], in assay [4] and in [5] was inactive.

In the case of `Cc1cn(-c2ccc(-c3csc(Nc4ccc(F)cc4)n3)cc2F)cn1`, the outcome in assay [2] and in assay [4] was inactive. Further, the result in [3] (filed as modulator) and in assay [5] (filed as modulator) was Active.

In the case of `Cc1cn(-c2ccc(-c3csc(Nc4ccccc4)n3)cc2F)cn1`, the result in assay [1] was inactive.

`Cc1cn(-c2ccc(-c3csc(NCc4ccccc4)n3)cc2F)cn1`: the result in assay [1] (filed as modulator) was Active.

As for `Cc1ccc(F)c(Nc2nc(-c3ccc(-n4cnc(C)c4)c(F)c3)cs2)c1`, the result in assay [6] and in assay [9] was inactive. For the same compound, the Activity entry in [7] and in [8] was “Dose-Dependent Effect” throughout.

`Cc1cn(-c2ccc(-c3csc(Nc4cc(F)c(F)cc4F)n3)cc2F)cn1`: the outcome in assay [10], in [12] and in assay [13] was inactive. The result in [11] was Active.

`Cc1cn(-c2ccc(-c3csc(Nc4cc(F)ccc4F)n3)cc2F)cn1`: the outcome in [2], in [3], in assay [4] and in assay [5] was inactive.

For the origin of these results see ChEMBL document CHEMBL5029182, “Discovery of aryl aminothiazole γ-secretase modulators with novel effects on amyloid β-peptide production” (Bioorg Med Chem Lett, 2021).
